Experimental data as given in ChEMBL document CHEMBL4715743, “Synthesis and biological evaluation of indole-2-carboxamides bearing photoactivatable functionalities as novel allosteric modulators for the cannabinoid CB1 receptor” (Eur J Med Chem, 2016).

Legend:
[1] = molecular target: Cannabinoid receptor 1 (Homo sapiens) (UniProt P21554); experiment: Negative allosteric modulator activity at CB1 receptor (unknown origin) expressed in HEK293 cell membrane assessed as reduction in CP55,940-induced [35S]GTPgammaS binding by measuring Emax of CP55,940 at 3.2 uM incubated for 60 mins by liquid scintillation counting analysis (reference value: 68.9 +/-1.7 fmol/mg); format: functional, cell membranes; settings: filed as negative allosteric modulator
[2] = molecular target: Cannabinoid receptor 1 (Homo sapiens) (UniProt P21554); experiment: Negative allosteric modulator activity at CB1 receptor (unknown origin) expressed in HEK293 cell membrane assessed as reduction in CP55,940-induced [35S]GTPgammaS binding at 10 uM incubated for 60 mins by liquid scintillation counting analysis; format: functional, cell membranes; settings: filed as negative allosteric modulator
[3] = molecular target: Cannabinoid receptor 1 (Homo sapiens) (UniProt P21554); experiment: Negative allosteric modulator activity at CB1 receptor (unknown origin) expressed in HEK293 cell membrane assessed as reduction in CP55,940-induced [35S]GTPgammaS binding incubated for 60 mins by liquid scintillation counting analysis; format: functional, cell membranes; settings: filed as negative allosteric modulator, dose 3.2-10 µM
[4] = molecular target: Cannabinoid receptor 1 (Homo sapiens) (UniProt P21554); experiment: Negative allosteric modulator activity at CB1 receptor (unknown origin) expressed in HEK293 cell membrane assessed as equilibrium dissociation constant using [3H]-CP55940 as radiolabelled orthosteric agonist incubated for 60 mins by liquid scintillation counting analysis; format: cell membranes; settings: filed as negative allosteric modulator
In short: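 HEK293 cells transiently transfected with CB1 (calcium phosphate), harvested at 24 h; membranes from nitrogen cavitation and 100,000 g pellet, kept in TME buffer (pH 7.4) with 7% sucrose. 4 µg membrane incubated 60 min with [3H]CP55940 at about its Kd in TME plus 0.1% fatty acid-free BSA. Nonspecific binding taken with 1 µM unlabeled CP55,940; filtration on GF/C. At least three experiments, each in duplicate.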

Chain of Cannabinoid receptor 1 (Homo sapiens) (P21554 whole entry): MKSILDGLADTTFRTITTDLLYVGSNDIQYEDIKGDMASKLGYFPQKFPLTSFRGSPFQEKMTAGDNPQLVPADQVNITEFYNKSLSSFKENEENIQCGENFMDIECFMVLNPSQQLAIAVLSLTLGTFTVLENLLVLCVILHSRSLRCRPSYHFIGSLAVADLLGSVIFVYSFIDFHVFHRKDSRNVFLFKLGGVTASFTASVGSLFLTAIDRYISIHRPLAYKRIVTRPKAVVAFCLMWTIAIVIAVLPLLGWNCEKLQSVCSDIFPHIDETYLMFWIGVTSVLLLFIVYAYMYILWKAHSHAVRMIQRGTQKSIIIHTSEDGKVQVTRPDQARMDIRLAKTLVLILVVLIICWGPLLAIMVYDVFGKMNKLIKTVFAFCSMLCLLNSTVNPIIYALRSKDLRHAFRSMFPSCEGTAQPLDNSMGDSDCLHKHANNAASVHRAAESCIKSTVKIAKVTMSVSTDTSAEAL

SMILES	Emax [1]	inhibition [2]	inhibition [3]	Kb [4]
CCc1c(C(=O)NCCc2ccc(C(=O)c3ccccc3)cc2)[nH]c2ccc(Cl)cc12	41.3 fmol/mg	100%	Dose-dependent effect	254 nM
CN(C)c1ccc(CCNC(=O)c2[nH]c3ccc(Cl)cc3c2CN=[N+]=[N-])cc1	31.1 fmol/mg	100%	Dose-dependent effect	200 nM
[N-]=[N+]=NCc1c(C(=O)NCCc2ccc(C(=O)c3ccccc3)cc2)[nH]c2ccc(Cl)cc12	–	–	–	6310 nM
[N-]=[N+]=NCc1c(C(=O)NCCc2ccc(N3CCCCC3)cc2)[nH]c2ccc(Cl)cc12	–	–	–	784 nM

The remaining lines, values ahead:

Emax [1]	inhibition [2]	inhibition [3]	Kb [4]	SMILES
–	–	–	3280 nM	CCCCCCc1c(C(=O)NCCc2ccc(C3(C(F)(F)F)N=N3)cc2)[nH]c2ccc(Cl)cc12
27 fmol/mg	100%	Dose-dependent effect	559 nM	CCCCCc1c(C(=O)NCCc2ccc(C(=O)c3ccccc3)cc2)[nH]c2ccc(Cl)cc12
34.1 fmol/mg	100%	Dose-dependent effect	314 nM	CCCCCCc1c(C(=O)NCCc2ccc(N=[N+]=[N-])cc2)[nH]c2ccc(Cl)cc12
